# Assay results taken from article PMC9868778 (Planta Medica, 2022).
# Values joined by “and” are separate entries in the source; they are usually repeats but may differ in a detail not shown here. Equal entries are not always repeated. Where two headings read alike, the source gives them in different places.
# How the values were obtained:
# [1] = system: placental tissue; test: Viability and functionality of placental tissue during ex vivo perfusion; set-up: species or system human
# How it was run: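 Ex vivo perfusion of human placental cotyledons with 100 mL medium per circuit. Fetal circuit gassed with 95% N2/5% CO2, maternal with 95% air/5% CO2. […] Glucose and lactate were measured by blood gas analyser at the start and end of perfusion; β-hCG and leptin by ELISA. Values were normalized to perfusion time and cotyledon weight; Brown-Forsythe/Welch ANOVA with Dunnett's T3.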
# [2] = for transfer across the placental barrier (maternal to fetal circuit): 5 µM added to maternal circuit, 360 min perfusion; for time to steady-state concentration: 5 µM in maternal circuit; for F perfusate (% found): fetal perfusate after 360 min; for F perfusate (% found) / M perfusate (% found): % of initial amount; for M perfusate (% found): maternal perfusate after 360 min; for steady-state concentration, fetal side / steady-state concentration, maternal side: % of initially analyzed concentration in the maternal sample
# [3] = Perfusion system adherence test; type: in vitro ADME; settings: % of initially analyzed concentration, 360 min, 5 µM in PM, n = 3
# How it was run: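 No placenta in the chamber; only the maternal circuit was run, for 360 min. Test compound was dissolved directly in perfusion medium at a final 5 µM and run on its own. Quantified by U(H)PLC-MS/MS and expressed as % of the initial maternal concentration. Three independent experiments, mean ± SD.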
# [4] = Fraction unbound in placental homogenate; type: in vitro ADME, human; settings: for fraction unbound at 240 min, 2 µM: human, placental homogenate (5-fold diluted in PBS)
# [5] = system: noradrenaline transporter; settings: expressed in murine N1 cells ref 23; cited from earlier work
# [6] = Stability of compounds in PBS, perfusion medium and placental homogenate; type: in vitro ADME, human; settings: 360 min, 4 °C and 37 °C
# [7] = system: 5-HT 1A receptors; settings: expressed in human CHO cell membranes ref 22; cited from earlier work
# [8] = system: placental tissue; test: Histopathological evaluation of perfused placental tissue; set-up: species or system human
# How it was run: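 Human placental tissue after ex vivo perfusion: sections taken immediately afterwards from the perfused area, the non-perfused area and the transitional area. Fixed in 4% paraformaldehyde ≥24 h, paraffin-embedded, cut at 2–3 µm. Stained with H&E, plus a modified Gram stain (Braun-Brenn) to check for bacterial contamination. Scored for intravascular thrombi, cytotrophoblast vacuolization, hydropic villous changes and villous endothelium viability, compared against non-perfused tissue.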
# [9] = system: serotonin transporter; settings: expressed in murine S6 cells ref 23; cited from earlier work
# [10] = during 360 min, control perfusions
# [11] = 5 µM, compared with antipyrine control perfusions
# [12] = perfused tissue, individual experiments 1-4
# [13] = perfused tissue, individual experiments 1-4, listed as Protopine
Compound,transfer across the placental barrier (maternal to fetal circuit) [2],time to steady-state concentration [2],F perfusate (% found) [2] [%],M perfusate (% found) [2] [%],adherence to perfusion equipment (compound lost) [3],"fraction unbound at 240 min, 2 µM [4]","effect on placental viability and metabolic activity (glucose consumption, lactate production) [1, 11]","steady-state concentration, fetal side [2] [%]","steady-state concentration, maternal side [2]",other results
Cc1cc(=O)n(-c2ccccc2)n1C [antipyrine],readily crossed the placental barrier,approximately 120 min,19.8,22.0,7.4 ± 4.7%,1,,,,"leptin production ([1]; control perfusions): 334.8 pg/g/min; β-hCG production ([1]; control perfusions): 95.7 mU/g/min; lactate production [1, 10]: 0.27 µmol/g/min; total glucose consumption [1, 10]: 0.39 µmol/g/min; time to equilibrium between maternal and fetal circuits ([2]; connectivity control in perfusions with protopine): 120 to 240 min"
CN(C)CCCC1(c2ccc(F)cc2)OCc2cc(C#N)ccc21 (stereo not drawn) [citalopram],crossed the human placental barrier,approximately 60 min,6.4,11.4,48.4% and 48.4 ± 12.9%,0.21 ± 0.01,did not impair placental viability and metabolic activity,11,22%,
CN1C(=O)CN=C(c2ccccc2)c2cc(Cl)ccc21 [diazepam],crossed the human placental barrier,approximately 45 min,,7.9,54.8% and 54.8 ± 12.7%,,did not impair placental viability and metabolic activity,,,"steady-state concentration (side not specified) ([2]; % of initially analyzed concentration, slow decrease until 360 min): 24%"
protopine,rapidly transferred from the maternal to the fetal circuit,,14.0,23.1,20.4% and 20.4 ± 9.5%,,did not impair placental viability and metabolic activity,~20,approximately 27%,"effect on β-hCG and leptin production [1, 11]: did not inhibit; effect on placental viability and metabolic activity (glucose consumption, lactate production) ([1]; 5 µM, compared with antipyrine control perfusions, listed as Protopine): did not affect placental viability or functionality; transfer across the placental barrier (maternal to fetal circuit) ([2]; listed as Protopine): transferred from the maternal to the fetal circuit; fetal-maternal concentration ratio (FM ratio) ([2]; after 360 min, antipyrine from control perfusions): 0.75; Final recovery (% found) ([2]; sum of fetal and maternal perfusates, sampling and system adherence, 360 min): 71.4 ± 8.6%; inhibition of noradrenaline transporter [5]: inhibitor; stability in PM [6]: slightly less stable; ligand at 5-HT 1A receptors [7]: ligand at 5-HT 1A receptors; Fraction unbound (fu,hom) ([4]; placental homogenate vs PBS, 2 µM, 240 min, 37 °C, 3 donors): 0.48 ± 0.04; damage of placental tissue (endothelium, vascular rupture, thrombi, trophoblast vacuolization) ([8]; overall assessment): did not cause apparent damage of placental tissue; Thrombi in vessels of stem villi [8, 12]: 0%; Thrombi in villous vessels [8, 12]: 5%; Thrombi in villous vessels [8, 13]: 1% and 0%; Vacuolated trophoblast in villi [8, 13]: 0% and 20% and 1% (2×); inhibition of serotonin transporter [9]: inhibitor"
